This note sets out measurements from ChEMBL document CHEMBL4414680, “Identification of new potent A1 adenosine receptor antagonists using a multistage virtual screening approach” (Eur J Med Chem, 2020).

One may read the Ki as a dissociation constant, usually derived from enzyme kinetics or from competition with a known ligand. The term IC50 denotes the point on the concentration scale where inhibition reaches its midpoint.

Test [1] has as its target T1, Adenosine receptor A1 (Homo sapiens, UniProt P30542).
T1 sequence (P30542 whole entry): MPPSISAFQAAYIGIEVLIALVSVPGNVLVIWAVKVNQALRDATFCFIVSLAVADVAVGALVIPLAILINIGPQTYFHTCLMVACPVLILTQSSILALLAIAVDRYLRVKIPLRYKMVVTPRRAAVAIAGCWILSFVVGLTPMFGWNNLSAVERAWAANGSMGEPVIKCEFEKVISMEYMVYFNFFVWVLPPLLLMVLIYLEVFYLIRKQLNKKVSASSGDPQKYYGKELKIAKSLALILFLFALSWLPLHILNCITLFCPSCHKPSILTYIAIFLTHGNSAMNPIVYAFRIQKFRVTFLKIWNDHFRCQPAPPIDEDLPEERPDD
Briefly: Displacement of [3H]DPCPX from human A1AR expressed in CHO cells incubated for 50 mins by radioligand binding assay. It counts as cell-based. A general note: Loss of bound radioactivity is the signal in a displacement assay; it reports binding, not function.

A further test concerns the target Adenosine receptor A2a (Homo sapiens, UniProt P29274). Briefly: Displacement of [3H]ZM241385 from human A2AR expressed in CHO cells after 90 mins by radioligand binding assay. In kind it is cell-based.
A further test is filed under the species Homo sapiens. Briefly: Selectivity index, ratio of Ki for human A1AR expressed in CHO cells to Ki for human A2AR expressed in CHO cells by radioligand binding assay. In kind it is cell-based.
Test [2] has as its target T1, Adenosine receptor A1. Kind of test: Antagonist activity at human A1AR expressed in CHO-K1 cells assessed as reduction in NECA-induced inhibition of forskolin-stimulated cAMP accumulation incubated for 30 mins by fluorescence based assay. In kind it is functional, cell-based. The essentials:
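CHO-K1 cells stably expressing human A1AR, grown in F12K + 10% FBS + 800 µg/ml hygromycin B at 37 ℃/5% CO2, resuspended in HBSS with 0.1% BSA, 20 mM HEPES, 100 nM IBMX; 8000 cells/well. Ten 3-fold compound dilutions; forskolin (8 µM) plus NECA (40 nM) added, 30 min at 37 ℃. HTRF cAMP detection (Eu3+ cryptate anti-cAMP, d2-cAMP), 1 h room temperature, read at 665/615 nm.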
A general note: Changes in cAMP serve as a functional read-out for many G protein-coupled receptors.

Chain of Adenosine receptor A2a (P29274 whole entry): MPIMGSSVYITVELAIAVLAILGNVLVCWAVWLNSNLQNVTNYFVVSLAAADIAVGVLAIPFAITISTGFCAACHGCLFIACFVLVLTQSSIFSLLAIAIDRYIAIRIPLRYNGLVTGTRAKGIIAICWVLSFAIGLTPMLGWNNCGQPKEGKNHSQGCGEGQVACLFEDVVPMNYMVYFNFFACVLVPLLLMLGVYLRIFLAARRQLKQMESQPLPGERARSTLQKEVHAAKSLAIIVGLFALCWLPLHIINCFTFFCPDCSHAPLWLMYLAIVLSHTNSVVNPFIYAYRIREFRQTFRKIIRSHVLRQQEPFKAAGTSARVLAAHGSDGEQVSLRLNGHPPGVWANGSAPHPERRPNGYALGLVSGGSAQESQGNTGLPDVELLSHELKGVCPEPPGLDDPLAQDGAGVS

`CCOC(=O)N1CCN(c2cc(NC3CCCCC3)c3c4c(onc24)-c2ccccc2C3=O)CC1` had a Ki on Adenosine receptor A1 [1] of 19.5 µM.

As for `O=c1[nH]c(N2CCCC2)nc2nccc(-c3ccc(Cl)cc3)c12`, the Ki on Adenosine receptor A1 [1] was 0.776 µM; at Adenosine receptor A2a it was more than 100 µM. The Ratio Ki in the test listed under Homo sapiens is less than 0.01. Further, the IC50 at Adenosine receptor A1 [2] is 1.48 µM.

Turning to `COc1ccc(-c2cc(-c3cccc(Br)c3)c(C#N)c(N)n2)cc1`, the Ki is 0.209 µM on Adenosine receptor A1 [1] and 38 µM on Adenosine receptor A2a. In addition, the Ratio Ki in the test filed under Homo sapiens was 0.006. Besides, the 50% inhibitory concentration (IC50) on Adenosine receptor A1 [2] is 1.86 µM.

At Adenosine receptor A1 [1], `Cc1cc(C)nc(Nc2nc(-c3ccccc3)c3ccc(Cl)cc3n2)n1` had a Ki of 6.92 µM.

As for `CC(C)C(=O)Nc1nc2n(n1)C(c1ccccc1Cl)C=C(c1ccccc1)N2` (stereo unspecified), the affinity at Adenosine receptor A1 [1], expressed as Ki, was 32.4 µM.

The compound `Oc1ccccc1Nc1nc(-c2ccccc2)c2cc(Cl)ccc2n1` gave an inhibition constant (Ki) at Adenosine receptor A1 [1] of 20 µM.

Take `N#Cc1c(N)nc2c(c1-c1ccc3c(c1)OCO3)CCCC2`: the results for the Ki on Adenosine receptor A1 [1] and on Adenosine receptor A2a were 0.0741 µM and more than 100 µM, respectively. The Ratio Ki in the test filed under Homo sapiens was less than 0.001. Further, the IC50 on Adenosine receptor A1 [2] was 0.417 µM.

In turn, `Cc1cc(=O)n2c(n1)NC(Nc1cccc(C)c1C)=NC2c1ccc(F)cc1` (stereo unspecified) showed a Ki on Adenosine receptor A1 [1] of 3.24 µM.

For the compound `COc1ccccc1CNC(=O)c1cc(Nc2ccccc2C)nc2ccccc12`, the affinity at Adenosine receptor A1 [1], expressed as Ki, was 1.12 µM.

In turn, `Cc1ccc(C2=CC(c3ccccc3Cl)n3nc(CCCO)nc3N2)cc1` (stereo unspecified) gave a Ki on Adenosine receptor A1 [1] of 18.6 µM.

With `CC(C)CN1C(=O)/C(=C/c2c(NCCc3ccccc3)nc3ccccn3c2=O)SC1=S`, the Ki on Adenosine receptor A1 [1] was 13.5 µM.

`O=C1CC(C(=O)Nc2ccccc2)c2c(nc(SCc3ccccc3F)[nH]c2=O)N1` (stereo unspecified) had a Ki on Adenosine receptor A1 [1] of 7.24 µM.

As to `CCCN(CCC)c1c(-c2ccccc2)c2cc(Cl)ccc2[nH]c1=O`, the Ki on Adenosine receptor A1 [1] was 25.7 µM.

Regarding `Cc1ccc(C(=O)Nc2c(C(=O)NC3CCCC3)[nH]c3ccc(C)cc23)cc1`, the values for the Ki on Adenosine receptor A1 [1] and on Adenosine receptor A2a were 0.513 µM and more than 100 µM, respectively. The Ratio Ki in the test listed under Homo sapiens was less than 0.01. Further, the IC50 on Adenosine receptor A1 [2] was 3.09 µM.

`COc1ccc(/C=C/c2ccnc3nc(N4CCCCC4)[nH]c(=O)c23)cc1` had a Ki at Adenosine receptor A1 [1] of 3.02 µM.

For `O=C(Cn1cc(-c2ccccc2)c2ncn(C3CC3)c(=O)c21)NCc1ccc(F)cc1`, the Ki at Adenosine receptor A1 [1] is 0.589 µM; on Adenosine receptor A2a, 36.3 µM. For the same compound, the Ratio Ki in the test listed under Homo sapiens came out at 0.016. In addition, on Adenosine receptor A1 [2], the IC50 is 2.82 µM.

In the case of `CCC(C(=O)n1nc(-c2ccccc2)nc1N)c1ccccc1` (stereo unspecified), the Ki at Adenosine receptor A1 [1] is 10.7 µM.

On to `C=CCn1c(SCc2ccccn2)nc2c([nH]c3ccccc32)c1=O`, for which the Ki is 0.708 µM at Adenosine receptor A1 [1] and more than 100 µM at Adenosine receptor A2a. Moreover, the Ratio Ki in the test filed under Homo sapiens is less than 0.01. In addition, at Adenosine receptor A1 [2], the IC50 was 1.26 µM.
